Consider four compounds from ChEMBL document CHEMBL4000209, “Chemical synthesis and biological evaluation of ω-hydroxy polyunsaturated fatty acids” (Bioorg Med Chem Lett, 2017).

Activity calls are given as the source filed them.

By inhibition is commonly meant the share of the control response that was lost under treatment.

In data set [1] the test system is Rattus norvegicus. Description: Induction of mechanical allodynia in Sprague-Dawley rat assessed as decrease in withdrawal threshold at 1 ug administered as intraplantar injection measured up to 150 mins post dose by Von Frey assay. The arrangement: scale not given: the % may be the effect or the level left. The settings on record: in vivo, other, 2.5 h. Put shortly:
(§1)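 Naive male Sprague Dawley rats, n = 6; methyl esters given by intraplantar injection in 1:9 EtOH/saline. Mechanical withdrawal thresholds measured with an electronic von Frey aesthesiometer over a time course, ipsilateral and contralateral paws. Data analysed by two-way ANOVA with Holm-Sidak post hoc test.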

Data set [2] addresses T1, Prostaglandin G/H synthase 1 (Ovis aries) (UniProt P05979).
T1 sequence (whole entry): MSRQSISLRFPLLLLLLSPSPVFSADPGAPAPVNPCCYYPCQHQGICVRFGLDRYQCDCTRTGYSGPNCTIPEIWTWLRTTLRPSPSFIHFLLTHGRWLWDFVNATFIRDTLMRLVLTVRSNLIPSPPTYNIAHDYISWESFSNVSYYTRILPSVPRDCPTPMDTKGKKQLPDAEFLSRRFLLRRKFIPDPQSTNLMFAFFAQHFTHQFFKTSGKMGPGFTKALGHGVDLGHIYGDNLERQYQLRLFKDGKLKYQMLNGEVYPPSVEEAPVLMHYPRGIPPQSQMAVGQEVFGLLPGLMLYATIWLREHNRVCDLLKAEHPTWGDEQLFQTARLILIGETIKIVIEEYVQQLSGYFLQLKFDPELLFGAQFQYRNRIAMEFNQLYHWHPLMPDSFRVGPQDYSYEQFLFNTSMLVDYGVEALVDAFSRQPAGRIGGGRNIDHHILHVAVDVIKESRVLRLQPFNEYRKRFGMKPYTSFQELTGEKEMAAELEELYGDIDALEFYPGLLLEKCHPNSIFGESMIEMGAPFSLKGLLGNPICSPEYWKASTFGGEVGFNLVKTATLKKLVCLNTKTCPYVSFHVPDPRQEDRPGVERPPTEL
Description: Inhibition of ovine COX1 at 100 uM using arachidonic acid as substrate after 2 mins by fluorometric substrate-based fluorescence assay relative to control.

The target in data set [3] is Transient receptor potential cation channel subfamily V member 1 (Mus musculus) (UniProt Q704Y3). Briefly: Agonist activity at recombinant mouse TRPV1 expressed in HEK293 cells assessed as increase in calcium influx at 10 uM measured for 380 sec by Fluo-4 dye based FLIPR assay. In kind it is cell-based. Put shortly:
(§2)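 mTRPV1-transfected HEK293 cells; Ca2+ influx followed over time and quantified as area under the curve; capsaicin as positive control. Experiments repeated twice, each in triplicate.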

Data set [4] concerns the target T2, Prostaglandin G/H synthase 2 (Homo sapiens) (UniProt P35354).
T2 sequence (whole entry): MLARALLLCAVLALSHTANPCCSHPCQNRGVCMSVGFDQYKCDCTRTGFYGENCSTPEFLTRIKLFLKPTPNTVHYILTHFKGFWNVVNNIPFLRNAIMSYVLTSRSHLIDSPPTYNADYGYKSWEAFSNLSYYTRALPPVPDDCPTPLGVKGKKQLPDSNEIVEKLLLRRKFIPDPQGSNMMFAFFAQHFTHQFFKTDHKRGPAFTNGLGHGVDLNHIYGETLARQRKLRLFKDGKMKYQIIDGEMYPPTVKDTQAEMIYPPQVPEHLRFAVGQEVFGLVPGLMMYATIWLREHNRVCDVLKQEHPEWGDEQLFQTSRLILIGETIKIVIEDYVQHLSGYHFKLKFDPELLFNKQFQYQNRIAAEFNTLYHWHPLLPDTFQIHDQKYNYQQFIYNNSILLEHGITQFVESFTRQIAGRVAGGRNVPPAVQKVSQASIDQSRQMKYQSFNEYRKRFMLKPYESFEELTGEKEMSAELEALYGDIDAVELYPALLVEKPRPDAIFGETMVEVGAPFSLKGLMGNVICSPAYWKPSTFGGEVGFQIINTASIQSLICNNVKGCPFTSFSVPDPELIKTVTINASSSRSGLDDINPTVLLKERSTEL
The settings on record: at 100 µM.

In data set [5] the test system is Rattus norvegicus. Description: Induction of mechanical allodynia in Sprague-Dawley rat assessed as decrease in withdrawal threshold at 100 ng administered as intraplantar injection by Von Frey assay relative to control. Also noted: scale not given: the % may be the effect or the level left. As to conditions: in vivo, other. Put shortly: as §1
Data set [6] deals with Rattus norvegicus. Briefly: Induction of mechanical allodynia in Sprague-Dawley rat assessed as decrease in ipsilateral hind paw withdrawal threshold administered as intraplantar injection measured up to 150 mins post dose by Von Frey assay. As to conditions: in vivo, other, 2.5 h. The procedure, abridged:
as §1

For data set [7], the target named is Transient receptor potential cation channel subfamily V member 1 (Mus musculus) (UniProt Q704Y3). Briefly: Agonist activity at recombinant mouse TRPV1 expressed in HEK293 cells assessed as increase in calcium influx up to 10 uM measured for 380 sec by Fluo-4 dye based FLIPR assay. The data set is classed as cell-based. Put shortly: as §2
The test system of data set [8] is Rattus norvegicus. Briefly: Induction of mechanical allodynia in Sprague-Dawley rat assessed as decrease in contralateral hind paw withdrawal threshold at 3 ug administered as intraplantar injection measured up to 150 mins post dose by Von Frey assay. The settings on record: in vivo, other, 2.5 h. The procedure, abridged: as §1

Chain of Transient receptor potential cation channel subfamily V member 1 (Mus musculus) (Q704Y3 whole entry): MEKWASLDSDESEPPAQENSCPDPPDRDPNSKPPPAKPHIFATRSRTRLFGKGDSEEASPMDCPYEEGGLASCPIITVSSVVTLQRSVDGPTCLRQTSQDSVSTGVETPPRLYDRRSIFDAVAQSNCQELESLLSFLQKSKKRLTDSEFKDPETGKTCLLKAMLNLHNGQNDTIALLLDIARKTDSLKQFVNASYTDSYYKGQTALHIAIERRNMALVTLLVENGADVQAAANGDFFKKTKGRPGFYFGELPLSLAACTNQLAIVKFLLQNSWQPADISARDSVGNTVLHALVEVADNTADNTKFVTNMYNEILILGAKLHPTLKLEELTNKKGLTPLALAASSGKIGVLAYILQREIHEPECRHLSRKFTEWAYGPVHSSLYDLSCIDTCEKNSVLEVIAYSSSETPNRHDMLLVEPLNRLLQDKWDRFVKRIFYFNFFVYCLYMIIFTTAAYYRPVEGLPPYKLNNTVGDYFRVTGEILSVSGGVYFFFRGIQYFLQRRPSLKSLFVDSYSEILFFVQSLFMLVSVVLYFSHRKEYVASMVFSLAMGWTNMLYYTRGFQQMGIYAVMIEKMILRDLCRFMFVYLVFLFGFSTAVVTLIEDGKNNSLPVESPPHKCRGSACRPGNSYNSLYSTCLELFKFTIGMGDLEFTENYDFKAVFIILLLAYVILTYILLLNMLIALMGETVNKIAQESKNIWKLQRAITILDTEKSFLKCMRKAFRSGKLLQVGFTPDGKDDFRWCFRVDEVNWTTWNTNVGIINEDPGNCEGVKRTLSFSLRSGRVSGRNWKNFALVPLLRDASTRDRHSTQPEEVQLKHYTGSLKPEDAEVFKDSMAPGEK

As to `O=C(O)CC/C=C\C/C=C\C/C=C\C/C=C\C/C=C\C/C=C\CCO`, in the data set with Rattus norvegicus [1], the Activity entry is “Non-Toxic”. Also, the inhibition in data set [2] stood at 38.1%; in data set [4], 1%. Moreover, in data set [3], the outcome was Active.

Consider `CCCCC[C@H](O)/C=C/[C@H]1[C@H](O)CC(=O)[C@@H]1C/C=C\CCCC(=O)O` [DINOPROSTONE], for which the Activity with Rattus norvegicus [5] turned out to be 60%.

`O=C(O)CCC/C=C\C/C=C\C/C=C\C/C=C\CCCCCO`: the Activity was 30% in the data set on Rattus norvegicus [1], “Dose-dependent effect” in the data set with Rattus norvegicus [6] and “Non-Toxic” in the data set with Rattus norvegicus [8]. The inhibition in data set [2] came to 27.5%; in data set [4], 0%. Moreover, in data set [7], the outcome was inactive.

As for `O=C(O)CCC/C=C\C/C=C\C/C=C\C/C=C\C/C=C\CCO`, in the data set on Rattus norvegicus [1], the Activity entry is recorded as “Non-Toxic”. The inhibition amounted to 37.1% in data set [2] and 0% in data set [4]. Also, the result in data set [3] was Active.
